Assay results taken from ChEMBL document CHEMBL3994609, “Model-Based Discovery of Synthetic Agonists for the Zn2+-Sensing G-Protein-Coupled Receptor 39 (GPR39) Reveals Novel Biological Functions” (J Med Chem, 2017).
Each block holds one molecule with its values, some of them ahead of it. The source made the active and inactive calls. No cut-off for these calls is given here.

Key:
[1] = molecular target: T1, G-protein coupled receptor 39 (Homo sapiens, UniProt O43194); assay: (§1) Agonist activity at human GPR39 expressed in HEK293 cells co-expressing Galphaq assessed as myo-[2-3H]inositol phosphate accumulation in presence of 10 uM Zn2+ measured after 75 mins by scintillation proximity assay; type: functional, cell-based
T1 sequence (O43194 whole entry): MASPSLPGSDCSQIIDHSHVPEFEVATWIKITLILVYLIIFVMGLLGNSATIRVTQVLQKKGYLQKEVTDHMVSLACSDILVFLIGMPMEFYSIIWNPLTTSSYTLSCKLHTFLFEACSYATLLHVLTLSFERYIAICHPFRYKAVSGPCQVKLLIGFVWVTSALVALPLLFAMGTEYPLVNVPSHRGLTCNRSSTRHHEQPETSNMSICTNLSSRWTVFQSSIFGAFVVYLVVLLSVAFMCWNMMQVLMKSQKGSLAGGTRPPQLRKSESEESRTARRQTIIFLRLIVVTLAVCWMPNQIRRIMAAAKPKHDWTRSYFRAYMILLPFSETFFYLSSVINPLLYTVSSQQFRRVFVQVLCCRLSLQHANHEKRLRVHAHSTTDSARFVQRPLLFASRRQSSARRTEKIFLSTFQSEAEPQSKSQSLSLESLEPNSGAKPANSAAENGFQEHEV

[2] = molecular target: T2, G-protein coupled receptor 39 (Homo sapiens) (UniProt O43194); assay: Agonist activity at human GPR39 expressed in HEK293 cells co-expressing Galphaq assessed as myo-[2-3H]inositol phosphate accumulation in presence of 1 uM Zn2+ measured after 75 mins by scintillation proximity assay; type: functional, cell-based
T2 sequence (whole entry): T1 sequence (O43194 whole entry)

[3] = molecular target: T2, G-protein coupled receptor 39 (Homo sapiens); assay: Agonist activity at human GPR39 expressed in HEK293 cells co-expressing Galphaq assessed as myo-[2-3H]inositol phosphate accumulation in presence of 100 nM Zn2+ measured after 75 mins by scintillation proximity assay; type: functional, cell-based
[4] = molecular target: T2, G-protein coupled receptor 39 (Homo sapiens); assay: Agonist activity at human GPR39 expressed in HEK293 cells co-expressing Galphaq assessed as myo-[2-3H]inositol phosphate accumulation in presence of 10 uM Zn2+ measured after 75 mins by scintillation proximity assay relative to zinc; type: functional, cell-based
[5] = molecular target: T2, G-protein coupled receptor 39 (Homo sapiens); assay: (§2) Agonist activity at human GPR39 expressed in HEK293 cells co-expressing Galphaq assessed as myo-[2-3H]inositol phosphate accumulation measured after 75 mins by scintillation proximity assay; type: functional, cell-based
[6] = molecular target: T3, G-protein coupled receptor 39 (Mus musculus) (UniProt Q5U431); assay: Agonist activity at GPR39 in primary gastric mucosal cells isolated from C57BL/6 mouse assessed as myo-[2-3H]inositol phosphate accumulation in presence of 10 uM Zn2+ measured after 75 mins by scintillation proximity assay; type: functional
T3 sequence (whole entry): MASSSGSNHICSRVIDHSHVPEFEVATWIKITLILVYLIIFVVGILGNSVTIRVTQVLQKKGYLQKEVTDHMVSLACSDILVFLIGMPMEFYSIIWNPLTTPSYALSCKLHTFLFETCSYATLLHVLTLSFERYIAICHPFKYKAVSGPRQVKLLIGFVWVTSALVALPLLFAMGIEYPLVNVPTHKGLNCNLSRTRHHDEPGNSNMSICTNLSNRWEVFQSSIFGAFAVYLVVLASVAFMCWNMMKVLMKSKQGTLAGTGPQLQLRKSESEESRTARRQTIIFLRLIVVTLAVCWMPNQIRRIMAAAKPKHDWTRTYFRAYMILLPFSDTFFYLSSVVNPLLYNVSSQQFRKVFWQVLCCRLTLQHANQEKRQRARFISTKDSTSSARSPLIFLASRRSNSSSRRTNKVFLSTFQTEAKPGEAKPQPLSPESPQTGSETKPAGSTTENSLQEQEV
Summary of the method: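 Primary murine gastric mucosal cell cultures stimulated with ligand plus 10 μM Zn2+; inositol phosphate turnover read out as for the transfected-cell IP accumulation assay.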

[7] = molecular target: C-C chemokine receptor type 5 (Macaca mulatta) (UniProt P61813); assay: Agonist activity at full length rhesus monkey CCR5 assessed as myo-[2-3H]inositol phosphate accumulation measured after 75 mins by scintillation proximity assay; type: functional
[8] = molecular target: T4, G-protein coupled receptor 39 (Mus musculus, UniProt Q5U431); assay: Agonist activity at mouse GPR39 expressed in HEK293 cells co-expressing Galphaq assessed as myo-[2-3H]inositol phosphate accumulation in presence of 10 uM Zn2+ measured after 75 mins by scintillation proximity assay; type: functional, cell-based
T4 sequence (Q5U431 whole entry): T3 sequence (whole entry)

[9] = test system: Primary gastric mucosal cell; assay: Induction of CGRP-induced somatostatin release in primary gastric mucosal cells isolated from GPR39 deficient C57BL/6 mouse at 1 uM in presence of 10 uM of Zn2+ measured after 4 hrs by radioimmunoassay; type: functional, cell-based
Summary of the method: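 Primary gastric mucosal cells from GPR39-KO mice, day after preparation, exposed to ligands (1 μM, 10 μM Zn2+) in triplicate for 4 h; supernatant somatostatin measured by in-house RIA and expressed as percent of medium-alone secretion; 10 nM CGRP used as a comparator stimulus; n=2.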

[10] = molecular target: T2, G-protein coupled receptor 39 (Homo sapiens); assay: Agonist activity at GPR39 (unknown origin) expressed in COS7 cells co-expressing Galphas assessed as increase in intracellular cAMP level measured after 30 mins by chemiluminescence assay; type: functional, cell-based
[11] = molecular target: Neuromedin-U receptor 2 (Homo sapiens) (UniProt Q9GZQ4); assay: Agonist activity at human NMU2 receptor assessed as myo-[2-3H]inositol phosphate accumulation measured after 75 mins by scintillation proximity assay; type: functional
Neuromedin-U receptor 2 (Homo sapiens), sequence (Q9GZQ4 whole entry): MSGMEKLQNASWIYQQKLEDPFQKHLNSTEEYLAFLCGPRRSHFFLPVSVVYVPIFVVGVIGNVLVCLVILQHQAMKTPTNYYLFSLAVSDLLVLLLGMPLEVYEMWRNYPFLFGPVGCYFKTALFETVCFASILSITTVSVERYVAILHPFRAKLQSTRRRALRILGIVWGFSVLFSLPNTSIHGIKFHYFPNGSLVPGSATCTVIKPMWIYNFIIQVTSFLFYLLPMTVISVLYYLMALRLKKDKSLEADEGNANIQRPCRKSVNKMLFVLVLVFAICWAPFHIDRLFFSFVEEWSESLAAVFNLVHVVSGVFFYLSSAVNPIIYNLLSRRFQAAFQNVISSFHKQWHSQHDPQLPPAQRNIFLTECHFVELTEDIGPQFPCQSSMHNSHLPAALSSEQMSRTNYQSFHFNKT

[12] = molecular target: Motilin receptor (Homo sapiens) (UniProt O43193); assay: Agonist activity at human motilin receptor (412 residues) assessed as myo-[2-3H]inositol phosphate accumulation in presence of 10 uM Zn2+ measured after 75 mins by scintillation proximity assay; type: functional
Motilin receptor (Homo sapiens), sequence (O43193 whole entry): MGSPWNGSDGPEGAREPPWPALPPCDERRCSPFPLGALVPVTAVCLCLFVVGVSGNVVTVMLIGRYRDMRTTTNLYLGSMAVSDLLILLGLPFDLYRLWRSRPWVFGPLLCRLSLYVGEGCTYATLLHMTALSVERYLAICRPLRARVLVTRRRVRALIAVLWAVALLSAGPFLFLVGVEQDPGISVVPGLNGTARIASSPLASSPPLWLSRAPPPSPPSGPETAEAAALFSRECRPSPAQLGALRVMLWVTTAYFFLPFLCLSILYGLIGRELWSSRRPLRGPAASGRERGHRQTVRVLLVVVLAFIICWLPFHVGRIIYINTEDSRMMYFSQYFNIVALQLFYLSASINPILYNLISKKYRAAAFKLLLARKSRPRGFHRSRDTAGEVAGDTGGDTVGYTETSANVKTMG

[13] = molecular target: T3, G-protein coupled receptor 39 (Mus musculus); assay: Agonist activity at GPR39 in primary gastric mucosal cells isolated from C57BL/6 mouse assessed as inhibition of isoproterenol-induced ghrelin secretion at 1 uM in presence of 10 uM of Zn2+ and somatostatin receptor antagonist BIM-23627 measured after 4 hrs by ELISA
Summary of the method: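 Primary gastric mucosal cell cultures from mice, incubated the day after preparation with ligands at 1 μM with 10 μM Zn2+ (with or without a somatostatin receptor antagonist) in triplicate for 4 h. Acyl-ghrelin in supernatant measured by ELISA, expressed as percent of medium-alone cells; n=5–7; unpaired t-test with Welch's correction versus vehicle.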

[14] = molecular target: Neuromedin-U receptor 2 (Homo sapiens) (UniProt Q9GZQ4); assay: Agonist activity at human NMU2 receptor assessed as myo-[2-3H]inositol phosphate accumulation in presence of 10 uM Zn2+ measured after 75 mins by scintillation proximity assay; type: functional
[15] = molecular target: T3, G-protein coupled receptor 39 (Mus musculus); assay: Agonist activity at GPR39 in primary gastric mucosal cells isolated from C57BL/6 mouse assessed as inhibition of basal ghrelin secretion at 1 uM in presence of 10 uM of Zn2+ measured after 4 hrs by ELISA relative to basal level
[16] = molecular target: Motilin receptor (Homo sapiens) (UniProt O43193); assay: Agonist activity at human motilin receptor (412 residues) assessed as myo-[2-3H]inositol phosphate accumulation measured after 75 mins by scintillation proximity assay; type: functional
[17] = molecular target: T2, G-protein coupled receptor 39 (Homo sapiens); assay: (§3) Agonist activity at GPR39 (unknown origin) expressed in COS7 cells co-expressing Galphas assessed as increase in intracellular cAMP level in presence of 3 uM Zn2+ measured after 30 mins by chemiluminescence assay; type: functional, cell-based
[18] = molecular target: T1, G-protein coupled receptor 39; assay: as §3; type: functional, cell-based
[19] = molecular target: Growth hormone secretagogue receptor type 1 (Homo sapiens) (UniProt Q92847); assay: Agonist activity at human ghrelin receptor ([…]) assessed as myo-[2-3H]inositol phosphate accumulation measured after 75 mins by scintillation proximity assay; type: functional
Growth hormone secretagogue receptor type 1 (Homo sapiens), sequence (Q92847 whole entry): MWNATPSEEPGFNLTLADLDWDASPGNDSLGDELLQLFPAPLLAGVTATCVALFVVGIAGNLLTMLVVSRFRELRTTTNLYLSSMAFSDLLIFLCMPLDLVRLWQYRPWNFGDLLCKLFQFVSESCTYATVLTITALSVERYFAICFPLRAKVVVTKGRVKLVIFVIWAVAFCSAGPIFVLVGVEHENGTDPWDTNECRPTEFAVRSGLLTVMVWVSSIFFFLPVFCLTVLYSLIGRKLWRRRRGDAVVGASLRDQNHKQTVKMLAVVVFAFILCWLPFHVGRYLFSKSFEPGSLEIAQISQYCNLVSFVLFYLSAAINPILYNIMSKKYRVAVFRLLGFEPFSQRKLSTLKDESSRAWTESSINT

[20] = Increase in CGRP-induced somatostatin release in primary gastric mucosal cells isolated from GPR39 deficient C57BL/6 mouse at 1 uM in presence of 10 uM of Zn2+ measured after 4 hrs by radioimmunoassay relative to control; type: functional, Primary gastric mucosal cell; details: in the assay text read “C57BL/6 mouse” for “GPR39 deficient C57BL/6 mouse”
[21] = molecular target: T5, C-C chemokine receptor type 1 (Homo sapiens) (UniProt P32246); assay: Agonist activity at full length human CCR1 assessed as myo-[2-3H]inositol phosphate accumulation measured after 75 mins by scintillation proximity assay; type: functional
T5 sequence (whole entry): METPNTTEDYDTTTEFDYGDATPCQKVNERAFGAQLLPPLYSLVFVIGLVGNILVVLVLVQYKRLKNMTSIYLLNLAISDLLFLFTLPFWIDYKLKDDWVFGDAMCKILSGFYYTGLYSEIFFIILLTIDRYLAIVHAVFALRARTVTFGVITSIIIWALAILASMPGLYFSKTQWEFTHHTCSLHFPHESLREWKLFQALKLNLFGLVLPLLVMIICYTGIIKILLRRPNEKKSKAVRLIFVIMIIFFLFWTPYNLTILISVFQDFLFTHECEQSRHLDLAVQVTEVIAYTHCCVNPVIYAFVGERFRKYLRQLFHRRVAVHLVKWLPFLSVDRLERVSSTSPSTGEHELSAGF

[22] = molecular target: C-C chemokine receptor type 5 (Macaca mulatta) (UniProt P61813); assay: Agonist activity at full length monkey CCR5 assessed as myo-[2-3H]inositol phosphate accumulation in presence of 10 uM Zn2+ measured after 75 mins by scintillation proximity assay; type: functional
[23] = molecular target: T5, C-C chemokine receptor type 1 (Homo sapiens); assay: Agonist activity at full length human CCR1 assessed as myo-[2-3H]inositol phosphate accumulation in presence of 10 uM Zn2+ measured after 75 mins by scintillation proximity assay; type: functional
[24] = molecular target: Growth hormone secretagogue receptor type 1 (Homo sapiens) (UniProt Q92847); assay: Agonist activity at human ghrelin receptor ([…]) assessed as myo-[2-3H]inositol phosphate accumulation in presence of 10 uM Zn2+ measured after 75 mins by scintillation proximity assay; type: functional
[25] = molecular target: T1, G-protein coupled receptor 39; assay: as §2; type: functional, cell-based
[26] = molecular target: T2, G-protein coupled receptor 39 (Homo sapiens); assay: as §1; type: functional, cell-based

EC50 [1]: 200 nM | Activity [2]: Dose-dependent effect | Activity [3]: inactive | fold change (FC) [4]: 2 | Activity [5]: inactive
Compound: O=C1/C(=C/NCCCO)C(c2ccccc2)=NN1c1nc2ccccc2s1

Activity [6]: Dose-dependent effect | Activity [7]: inactive | EC50 [1]: 1.5 nM | EC50 [8]: 2.6 nM | Activity [10]: inactive | Activity [11]: inactive | Activity [12]: inactive | inhibition [13]: inactive | Activity [14]: inactive | inhibition [15]: 61% | Activity [16]: inactive | Activity [17]: Dose-dependent effect | EC50 [18]: 12 nM | Activity [19]: inactive | Activity [21]: inactive | Activity [22]: inactive | Activity [23]: inactive | Activity [24]: inactive | EC50 [25]: 30 nM
Compound: Cc1nn(-c2ncnc3nc[nH]c23)c2c1C(OCc1cc(F)cc3c1OCOC3)CC(=O)N2 (centres undefined)
Activity [9]: inactive | Activity [20]: 82%

Activity [26]: Active | fold change (FC) [4]: 2 | EC50 [25]: 3000 nM
Compound: Cc1cc(C)nc(-n2nc(C)c3c2NC(=O)CC3c2ccc(COc3cccc(Cl)c3)cc2)n1 (centres undefined)
